Experimental data: ChEMBL document CHEMBL1154352, “Toll-like receptor 7 selective synthetic oligoribonucleotide agonists: synthesis and structure-activity relationship studies” (J Med Chem, 2009)
Calls of active or inactive are those of the source. No cut-off for these calls is given here.

Assays:
[1] = biological target: T1, Toll-like receptor 8 (Homo sapiens) (UniProt Q9NR97); experiment: Activation of human TLR8 expressed in HEK293XL assessed as fold induction of NF-kappaB activity at 50 ug/ml after 18 hrs by reporter gene assay relative to control
T1 sequence (whole entry): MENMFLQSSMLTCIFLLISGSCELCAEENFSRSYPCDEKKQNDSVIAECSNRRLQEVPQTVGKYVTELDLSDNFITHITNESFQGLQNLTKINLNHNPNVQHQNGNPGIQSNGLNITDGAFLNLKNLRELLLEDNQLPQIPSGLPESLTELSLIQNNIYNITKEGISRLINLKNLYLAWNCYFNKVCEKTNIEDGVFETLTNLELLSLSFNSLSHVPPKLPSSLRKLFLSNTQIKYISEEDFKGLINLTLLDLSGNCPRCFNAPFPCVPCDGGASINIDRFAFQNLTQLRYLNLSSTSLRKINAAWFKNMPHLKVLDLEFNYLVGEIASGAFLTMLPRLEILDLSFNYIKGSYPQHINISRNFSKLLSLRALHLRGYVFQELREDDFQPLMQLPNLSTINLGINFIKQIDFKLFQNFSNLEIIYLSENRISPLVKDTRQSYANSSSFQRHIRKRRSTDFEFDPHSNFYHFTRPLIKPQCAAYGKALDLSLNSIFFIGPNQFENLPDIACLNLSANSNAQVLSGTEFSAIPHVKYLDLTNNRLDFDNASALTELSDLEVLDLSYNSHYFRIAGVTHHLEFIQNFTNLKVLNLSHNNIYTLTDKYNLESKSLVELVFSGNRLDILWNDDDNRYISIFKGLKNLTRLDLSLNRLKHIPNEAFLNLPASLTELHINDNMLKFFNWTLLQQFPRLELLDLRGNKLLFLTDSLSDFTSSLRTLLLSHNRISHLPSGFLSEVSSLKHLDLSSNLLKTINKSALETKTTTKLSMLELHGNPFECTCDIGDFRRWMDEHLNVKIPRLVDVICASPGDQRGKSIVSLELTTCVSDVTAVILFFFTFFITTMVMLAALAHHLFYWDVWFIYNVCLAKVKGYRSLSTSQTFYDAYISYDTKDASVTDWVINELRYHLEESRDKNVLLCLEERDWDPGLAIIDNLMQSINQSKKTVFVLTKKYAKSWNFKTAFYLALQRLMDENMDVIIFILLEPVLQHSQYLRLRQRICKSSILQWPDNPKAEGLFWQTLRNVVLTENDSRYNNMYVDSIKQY
How it was run: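 HEK293 cells stably expressing human TLR7 or TLR8, transiently transfected with SEAP reporter plasmid; medium replaced, SIMRA compounds added, 18 h incubation. Supernatant SEAP measured by QuantiBlue; expressed as fold increase in NF-κB activity over PBS control. Tabulated data at 50 μg/mL, representative of three independent experiments.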

[2] = Metabolic stability in human serum assessed as full length product remaining after 10 mins by HPLC; assay type: ADME, cell-free; conditions: read-out: Stability
How it was run: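 About 0.5 A260 units compound in 1% human serum in PBS, 37 °C; aliquot taken at 10 min, analysed by anion-exchange HPLC for percent intact full-length product.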

[3] = biological target: Toll-like receptor 3 (Homo sapiens) (UniProt O15455); experiment: Activation of human TLR3 expressed in HEK293 assessed as induction of NF-kappaB activity reporter gene assay; assay type: cell-based
Toll-like receptor 3 (Homo sapiens), sequence (O15455 whole entry): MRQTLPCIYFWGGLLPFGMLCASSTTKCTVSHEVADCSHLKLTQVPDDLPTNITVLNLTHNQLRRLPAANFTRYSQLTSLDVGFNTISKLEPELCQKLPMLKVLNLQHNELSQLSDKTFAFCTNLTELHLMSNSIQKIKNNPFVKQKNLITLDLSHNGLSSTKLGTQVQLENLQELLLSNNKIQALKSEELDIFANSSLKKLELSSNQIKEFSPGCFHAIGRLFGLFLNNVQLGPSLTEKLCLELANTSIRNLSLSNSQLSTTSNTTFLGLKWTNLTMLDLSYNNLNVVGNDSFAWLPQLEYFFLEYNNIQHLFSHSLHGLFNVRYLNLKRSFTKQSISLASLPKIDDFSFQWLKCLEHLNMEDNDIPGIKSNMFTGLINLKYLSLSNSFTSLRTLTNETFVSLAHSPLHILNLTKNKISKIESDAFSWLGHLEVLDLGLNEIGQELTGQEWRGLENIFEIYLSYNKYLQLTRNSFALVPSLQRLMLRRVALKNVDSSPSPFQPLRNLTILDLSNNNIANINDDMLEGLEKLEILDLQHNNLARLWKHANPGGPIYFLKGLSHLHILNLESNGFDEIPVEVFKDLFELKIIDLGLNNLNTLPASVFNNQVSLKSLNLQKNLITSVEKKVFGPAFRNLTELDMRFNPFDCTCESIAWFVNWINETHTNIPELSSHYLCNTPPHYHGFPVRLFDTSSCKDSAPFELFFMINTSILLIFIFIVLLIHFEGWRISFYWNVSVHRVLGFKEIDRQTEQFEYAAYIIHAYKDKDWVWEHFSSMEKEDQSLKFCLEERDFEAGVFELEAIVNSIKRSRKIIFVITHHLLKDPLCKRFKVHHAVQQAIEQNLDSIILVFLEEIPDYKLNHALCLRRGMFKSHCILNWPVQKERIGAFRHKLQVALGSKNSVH

Row | SMILES | fold change (FC) [1] | remaining at 10 min [2] [%] | Activity [3]
1 | Nc1ccn([C@@H]2O[C@H](COP(=O)(S)O[C@H]3[C@@H](O)[C@H](n4cnc5c(N)ncnc54)O[C@@H]3CO)[C@@H](OP(=O)(S)OC[C@H]3O[C@@H](n4ccc5c(=O)[nH]c(N)nc54)[C@H](O)[C@@H]3OP(=O)(S)OC[C@H]3O[C@@H](n4ccc(=O)[nH]c4=O)[C@H](O)[C@@H]3OP(=O)(S)OC[C@H]3O[C@@H](n4ccc5c(=O)[nH]c(N)nc54)[C@H](O)[C@@H]3OP(=O)(S)OC[C@H]3O[C@@H](n4cnc5c(N)nc(N)nc54)[C@H](O)[C@@H]3OP(=O)(S)OC[C@H]3O[C@@H](n4cnc5c(N)ncnc54)[C@H](O)[C@@H]3OP(=O)(S)OC[C@H]3O[C@@H](n4ccc5c(=O)[nH]c(N)nc54)[C@H](O)[C@@H]3OP(=O)(S)OC[C@H]3O[C@@H](n4ccc(N)nc4=O)[C@H](O)[C@@H]3OP(=O)(S)OC[C@H]3O[C@@H](n4ccc(=O)[nH]c4=O)[C@H](O)[C@@H]3OP(=O)(S)OC[C@H]3O[C@@H](n4ccc(=O)[nH]c4=O)[C@H](O)[C@@H]3OP(=O)(S)OCC(O)COP(=O)(S)O[C@H]3[C@@H](O)[C@H](n4ccc(=O)[nH]c4=O)O[C@@H]3COP(=O)(S)O[C@H]3[C@@H](O)[C@H](n4ccc(=O)[nH]c4=O)O[C@@H]3COP(=O)(S)O[C@H]3[C@@H](O)[C@H](n4ccc(N)nc4=O)O[C@@H]3COP(=O)(S)O[C@H]3[C@@H](O)[C@H](n4ccc5c(=O)[nH]c(N)nc54)O[C@@H]3COP(=O)(S)O[C@H]3[C@@H](O)[C@H](n4cnc5c(N)nc(N)nc54)O[C@@H]3COP(=O)(S)O[C@H]3[C@@H](O)[C@H](n4cnc5c(N)nc(N)nc54)O[C@@H]3COP(=O)(S)O[C@H]3[C@@H](O)[C@H](n4ccc5c(=O)[nH]c(N)nc54)O[C@@H]3COP(=O)(S)O[C@H]3[C@@H](O)[C@H](n4ccc(=O)[nH]c4=O)O[C@@H]3COP(=O)(S)O[C@H]3[C@@H](O)[C@H](n4ccc5c(=O)[nH]c(N)nc54)O[C@@H]3COP(=O)(S)O[C@H]3[C@@H](O)[C@H](n4ccc(N)nc4=O)O[C@@H]3COP(=O)(S)O[C@H]3[C@@H](O)[C@H](n4cnc5c(N)ncnc54)O[C@@H]3CO)[C@H]2O)c(=O)n1 (some centres undefined) | 2 | 74 | inactive
2 | Nc1ccn([C@@H]2O[C@H](COP(=O)(S)O[C@H]3[C@@H](O)[C@H](n4cnc5c(N)ncnc54)O[C@@H]3CO)[C@@H](OP(=O)(S)OC[C@H]3O[C@@H](n4ccc(=O)[nH]c4=O)[C@H](O)[C@@H]3OP(=O)(S)OC[C@H]3O[C@@H](n4ccc(=O)[nH]c4=O)[C@H](O)[C@@H]3OP(=O)(S)OC[C@H]3O[C@@H](n4ccc5c(=O)[nH]c(N)nc54)[C@H](O)[C@@H]3OP(=O)(S)OC[C@H]3O[C@@H](n4cnc5c(N)ncnc54)[C@H](O)[C@@H]3OP(=O)(S)OC[C@H]3O[C@@H](n4cnc5c(N)ncnc54)[C@H](O)[C@@H]3OP(=O)(S)OC[C@H]3O[C@@H](n4ccc(N)nc4=O)[C@H](O)[C@@H]3OP(=O)(S)OC[C@H]3O[C@@H](n4ccc(=O)[nH]c4=O)[C@H](O)[C@@H]3OP(=O)(S)OC[C@H]3O[C@@H](n4ccc(=O)[nH]c4=O)[C@H](O)[C@@H]3OP(=O)(S)OC[C@H]3O[C@@H](n4ccc5c(=O)[nH]c(N)nc54)[C@H](O)[C@@H]3OP(=O)(S)OCC(O)COP(=O)(S)O[C@H]3[C@@H](O)[C@H](n4ccc5c(=O)[nH]c(N)nc54)O[C@@H]3COP(=O)(S)O[C@H]3[C@@H](O)[C@H](n4ccc(=O)[nH]c4=O)O[C@@H]3COP(=O)(S)O[C@H]3[C@@H](O)[C@H](n4ccc(=O)[nH]c4=O)O[C@@H]3COP(=O)(S)O[C@H]3[C@@H](O)[C@H](n4ccc(N)nc4=O)O[C@@H]3COP(=O)(S)O[C@H]3[C@@H](O)[C@H](n4cnc5c(N)ncnc54)O[C@@H]3COP(=O)(S)O[C@H]3[C@@H](O)[C@H](n4cnc5c(N)ncnc54)O[C@@H]3COP(=O)(S)O[C@H]3[C@@H](O)[C@H](n4ccc5c(=O)[nH]c(N)nc54)O[C@@H]3COP(=O)(S)O[C@H]3[C@@H](O)[C@H](n4ccc(=O)[nH]c4=O)O[C@@H]3COP(=O)(S)O[C@H]3[C@@H](O)[C@H](n4ccc(=O)[nH]c4=O)O[C@@H]3COP(=O)(S)O[C@H]3[C@@H](O)[C@H](n4ccc(N)nc4=O)O[C@@H]3COP(=O)(S)O[C@H]3[C@@H](O)[C@H](n4cnc5c(N)ncnc54)O[C@@H]3CO)[C@H]2O)c(=O)n1 (some centres undefined) | 4.9 | 84 | inactive
3 | Nc1ccn([C@@H]2O[C@H](COP(=O)(S)O[C@H]3[C@@H](O)[C@H](n4cnc5c(N)ncnc54)O[C@@H]3COP(=O)(S)O[C@H]3[C@@H](O)[C@H](n4ccc5c(=O)[nH]c(N)nc54)O[C@@H]3COP(=O)(S)O[C@H]3[C@@H](O)[C@H](n4ccc(=O)[nH]c4=O)O[C@@H]3CO)[C@@H](OP(=O)(S)OC[C@H]3O[C@@H](n4ccc5c(=O)[nH]c(N)nc54)[C@H](O)[C@@H]3OP(=O)(S)OC[C@H]3O[C@@H](n4cnc5c(N)ncnc54)[C@H](O)[C@@H]3OC[C@H]3O[C@@H](n4ccc(=O)[nH]c4=O)[C@H](O)[C@@H]3OP(=O)(S)ON[C@H]3O[C@@H](n4ccc5c(=O)[nH]c(N)nc54)[C@H](O)[C@@H]3OP(=O)(S)OC[C@H]3O[C@@H](n4cnc5c(N)ncnc54)[C@H](O)[C@@H]3OP(=O)(S)OC[C@H]3O[C@@H](n4ccc(=O)[nH]c4=O)[C@H](O)[C@@H]3OP(=O)(S)OC[C@H]3O[C@@H](n4ccc(=O)[nH]c4=O)[C@H](O)[C@@H]3OP(=O)(S)OCC(O)COP(=O)(S)O[C@H]3[C@@H](O)[C@H](n4ccc(=O)[nH]c4=O)O[C@@H]3COP(=O)(S)O[C@H]3[C@@H](O)[C@H](n4ccc(=O)[nH]c4=O)O[C@@H]3COP(=O)(S)O[C@H]3[C@@H](O)[C@H](n4cnc5c(N)ncnc54)O[C@@H]3COP(=O)(S)O[C@H]3[C@@H](O)[C@H](n4ccc5c(=O)[nH]c(N)nc54)O[C@@H]3NOP(=O)(S)O[C@H]3[C@@H](O)[C@H](n4ccc(=O)[nH]c4=O)O[C@@H]3CO[C@H]3[C@@H](O)[C@H](n4cnc5c(N)ncnc54)O[C@@H]3COP(=O)(S)O[C@H]3[C@@H](O)[C@H](n4ccc5c(=O)[nH]c(N)nc54)O[C@@H]3COP(=O)(S)O[C@H]3[C@@H](O)[C@H](n4ccc(N)nc4=O)O[C@@H]3COP(=O)(S)O[C@H]3[C@@H](O)[C@H](n4cnc5c(N)ncnc54)O[C@@H]3COP(=O)(S)O[C@H]3[C@@H](O)[C@H](n4ccc5c(=O)[nH]c(N)nc54)O[C@@H]3COP(=O)(S)O[C@H]3[C@@H](O)[C@H](n4ccc(=O)[nH]c4=O)O[C@@H]3CO)[C@H]2O)c(=O)n1 (some centres undefined) | 4.6 | 86 | inactive
